Laboratory results: ChEMBL document CHEMBL2311381, “Synthesis and biological activity of aminophthalazines and aminopyridazines as novel inhibitors of PGE2 production in cells” (Bioorg Med Chem Lett, 2013)
Activity calls are given as the source filed them. The calls are words filed in the database; no cut-off is given here.

Key:
[1] = (§1) Inhibition of IL-1beta-induced PGE2 production in human HCA-7 cells at 1 uM after 72 hrs by EIA; assay type: functional; conditions: HCA-7, 72 h
Procedure, shortened: (§2)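 HCA-7 colon cancer cells were grown overnight in DMEM/10% FBS, then serum-starved for 18 h. They were stimulated with 10 ng/ml IL-1β together with compound (DMSO solution) in serum-free medium for 72 h. PGE2 in the supernatant was measured by EIA. Single-concentration screening was at 1 µM, giving % reduction ± SD (n = 3). EC50 values came from increasing concentrations. Celecoxib served as the positive control.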

[2] = Inhibition of IL-1beta-induced PGE2 production in human HCA-7 cells after 72 hrs by EIA; assay type: functional, cell-based; conditions: HCA-7, 72 h; procedure, shortened: as §2
[3] = target: T1, Prostaglandin G/H synthase 2 (Homo sapiens, UniProt P35354); experiment: (§3) Inhibition of COX-2 (unknown origin) at 5 uM; conditions: 5 µM
T1 sequence (P35354 whole entry): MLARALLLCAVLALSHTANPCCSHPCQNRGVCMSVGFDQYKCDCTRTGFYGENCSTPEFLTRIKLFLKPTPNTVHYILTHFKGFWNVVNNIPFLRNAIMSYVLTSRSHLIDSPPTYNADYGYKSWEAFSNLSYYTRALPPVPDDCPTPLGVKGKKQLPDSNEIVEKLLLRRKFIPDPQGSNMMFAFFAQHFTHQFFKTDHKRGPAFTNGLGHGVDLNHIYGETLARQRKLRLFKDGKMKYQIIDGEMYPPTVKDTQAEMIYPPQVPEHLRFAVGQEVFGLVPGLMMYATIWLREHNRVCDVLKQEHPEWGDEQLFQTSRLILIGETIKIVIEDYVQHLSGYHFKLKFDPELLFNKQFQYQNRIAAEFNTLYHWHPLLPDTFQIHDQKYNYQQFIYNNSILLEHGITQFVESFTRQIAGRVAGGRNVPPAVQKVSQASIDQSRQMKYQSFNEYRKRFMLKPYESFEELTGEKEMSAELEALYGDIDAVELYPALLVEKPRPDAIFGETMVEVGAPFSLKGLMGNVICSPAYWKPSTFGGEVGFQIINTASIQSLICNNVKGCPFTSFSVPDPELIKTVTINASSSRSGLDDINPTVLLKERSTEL
Procedure, shortened: (§4)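 Cell-free COX-2 activity measured with a fluorescent COX inhibitor screening kit, run per the kit instructions. Compounds were tested at 5 µM. Results are given as % inhibition ± SD (n = 3). Celecoxib served as the positive control. Dose-response curves were not run.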

[4] = system: HCA-7; experiment: as §1; assay type: functional; procedure, shortened: as §2
[5] = target: T2, COX-2 (Prostaglandin G/H synthase 2) (Homo sapiens, UniProt P35354); experiment: as §3; procedure, shortened: as §4
T2 sequence (P35354 whole entry): T1 sequence (P35354 whole entry)

[6] = target: HCA-7 cells (Homo sapiens); experiment: Inhibition of PGE2 production in human HCA-7 cells

SMILES	EC50 [2]	inhibition (INH) [3]	inhibition at 5 µM [5]	EC50 [6]	inhibition at 1 µM [1]	inhibition [4]
Cc1ccc(Nc2nnc(-c3ccc4c(c3)OCO4)c3ccccc23)cc1					59%	
COc1ccc(-c2ccc(Nc3ccc(C)cc3)nn2)cc1					49%	
Cc1ccc(Nc2ccc(-c3ccccc3)nn2)cc1					62.5%	
NS(=O)(=O)c1ccc(Nc2nnc(-c3ccccc3)c3ccccc23)cc1						inactive
COc1ccc(-c2nnc(Nc3ccc(OCC(N)=O)cc3)c3ccccc23)cc1						inactive
COc1ccc(Nc2nnc(-c3ccc(C(=O)NCCO)cc3)c3ccccc23)cc1					39.2%	
Clc1ccc(-c2csc(Nc3ccc(Oc4ccccc4)cc3)n2)cc1	330 nM			330 nM		
CCOC(=O)c1ccc(Nc2nnc(-c3ccccc3)c3ccccc23)cc1					18.4%	
COc1cccc(-c2nnc(Nc3ccc(C)cc3)c3ccccc23)c1					62%	
Cc1ccc(Nc2nnc(-c3cncnc3)c3ccccc23)cc1					15.1%	
COc1ccc(N(C)c2nnc(-c3ccccc3)c3ccccc23)cc1	220 nM		21.4%		92.4%	
Oc1ccc(Nc2nnc(-c3ccccc3)c3ccccc23)cc1					26.7%	

Now from value to compound, other results behind:

EC50 [2]	inhibition (INH) [3]	inhibition at 5 µM [5]	EC50 [6]	SMILES	inhibition at 1 µM [1]	inhibition [4]
380 nM	Not Active			Cc1ccc(Nc2nnc(-c3ccccc3Cl)c3ccccc23)cc1	97.2%	
90 nM	Not Active			COc1ccc(-c2nnc(Nc3ccc(Oc4ccccc4)cc3)c3ccccc23)cc1	92.6%	
	Not Active			c1ccc(Oc2ccc(Nc3nnc(-c4ccccc4)c4ccccc34)cc2)cc1	71.2%	
860 nM	Not Active			Cc1ccc(Nc2nnc(-c3cccc(Cl)c3)c3ccccc23)cc1	75.2%	
930 nM	Not Active			CCc1ccc(Nc2nnc(-c3ccc(OC)cc3)c3ccccc23)cc1	85%	
640 nM	Not Active			COc1ccc(-c2nnc(Nc3cccc(C)c3)c3ccccc23)cc1	87.5%	
50 nM	Not Active			COc1ccc(-c2nnc(N(C)c3ccc(C)cc3)c3ccccc23)cc1	87%	
590 nM	Not Active			COc1ccccc1-c1nnc(Nc2ccc(C)cc2)c2ccccc12	77.2%	
760 nM	Not Active			Cc1cccc(Nc2nnc(-c3ccccc3)c3ccccc23)c1	74.1%	
32 nM	Not Active			COc1ccc(-c2nnc(Nc3ccc(C)cc3)c3ccccc23)cc1	98.3%	
420 nM		14.2%		Cc1ccc(Nc2nnc(-c3ccc(N(C)C)cc3)c3ccccc23)cc1	94.4%	
20 nM		3%		COc1ccc(-c2nnc(Nc3ccccc3)c3ccccc23)cc1	97.3%	
570 nM	Not Active			CCOc1ccc(-c2nnc(Nc3ccc(C)cc3)c3ccccc23)cc1	75.3%	
500 nM		10.1%		Clc1cccc(Nc2nnc(-c3ccccc3)c3ccccc23)c1	79.4%	
700 nM	Not Active			Cc1ccc(Nc2nnc(-c3ccc(OC(C)C)cc3)c3ccccc23)cc1	76.7%	
31 nM		23%		Cc1ccc(Nc2nnc(-c3ccccc3)c3ccccc23)cc1	98.9%	
540 nM	Not Active			Cc1ccc(Nc2nnc(-c3cccc(-c4ccccc4)c3)c3ccccc23)cc1	84.2%	
